Rows were chosen to be rich in hits. Some 1.1% of all compounds tested hit in one or more screens of this group.
PMI act hi M6P = activators of human phosphomannose isomerase at near-saturating mannose 6-phosphate. actives 0.34% (n = 190,000). coupled PMI enzyme assay, resazurin fluorescence, 20 min; active compounds read high; 1 = untreated enzyme, 0 = substrate-free blank. activation factor at 20 µM. P34949. AID 1216;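 active = activation factor of 2 or more at 20 µM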
Target sequence (P34949 whole entry, looked up): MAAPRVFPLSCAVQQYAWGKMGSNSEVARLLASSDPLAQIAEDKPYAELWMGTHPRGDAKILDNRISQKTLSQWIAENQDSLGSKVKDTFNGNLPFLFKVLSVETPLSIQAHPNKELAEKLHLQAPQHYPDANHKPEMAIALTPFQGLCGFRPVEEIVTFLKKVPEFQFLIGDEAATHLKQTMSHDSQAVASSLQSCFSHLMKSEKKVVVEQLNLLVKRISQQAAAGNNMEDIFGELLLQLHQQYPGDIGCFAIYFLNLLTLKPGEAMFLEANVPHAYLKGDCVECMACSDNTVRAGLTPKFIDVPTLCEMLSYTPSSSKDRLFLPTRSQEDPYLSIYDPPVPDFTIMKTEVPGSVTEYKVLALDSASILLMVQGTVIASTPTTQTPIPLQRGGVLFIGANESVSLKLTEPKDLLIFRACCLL
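Material: human phosphomannose isomerase with PGI, G6PDH, diaphorase coupling enzymes; amount: PMI at 15 ng/mL final; also added: Mannose-6-phosphate 1.0 mM (near-saturating) plus 0.22 mM NADP+; incubation: enzyme reaction with compound 20 min at room temperature; signal: resorufin fluorescence (Ex 544/Em 590 nm) from resazurin via diaphorase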
G6PDH counter = inhibits Leuconostoc G6PDH, flagging false hits in G6PDH-based assays. Purified L. mesenteroides G6PDH, diaphorase/resazurin coupled fluorescence, 45 min. inhibition, % at 5 µM. actives 0.12% (n = 200,000). AID 1020; in the data active = inhibition above about 50%
PMI act = activators of human phosphomannose isomerase | purified human PMI, coupled resazurin fluorescence, 20 min; active compounds read high; 1 = vehicle control, 0 substrate-free wells | AID 1214 | P34949 | actives 0.005% (n = 190,000) | activation factor at 20 µM;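 active = activation factor of 2 or more at 20 µM, relative to plate controls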
Diaphorase act = counter-screen for diaphorase-based assays: diaphorase activators and chemical reducers; AID 1229; Diaphorase/resazurin coupled assay, resorufin fluorescence, 16 min; active compounds read high; 1 = vehicle wells, 0 = NADH-free wells; actives 0.005% (n = 190,000); activation factor at 20 µM;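 active = diaphorase activity raised at least twofold by the compound at 20 µM; inactive = activation factor below 2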
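Assay system: bacterial diaphorase enzyme (C. kluyveri) / Input: enzyme 0.07 U/mL final / Medium: 50 mM HEPES pH 7.4 with 4.542 mM MgCl2, 0.005% Tween 20 / Doses: single compound dose of 20 µM, 1% DMSO final / Incubation: 16 min enzyme reaction, ambient temperature / Signal: fluorescence, excitation 544 nm and emission 590 nm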
Diaphorase inh = counter-screen for diaphorase-based assays: diaphorase inhibitors and chemical oxidizers. diaphorase resazurin-to-resorufin fluorescence, NADH, 16 min; bacterial (C. kluyveri) enzyme, not human. inhibition, % at 20 µM. actives 0.69% (n = 190,000);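 active = primary screen inhibition at 20 µM above a set limit, cut at about 50% in these data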;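 also: plate controls were DMSO with full reaction for no effect and wells lacking NADH for full effect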
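Test system: Clostridium kluyveri diaphorase enzyme / Quantity: diaphorase at 0.14 U/mL in enzyme working solution / Incubation: 16-min room-temperature incubation before reading / Benchmarks: NADH-free wells as positive control, DMSO-only neutral wells / Signal: resorufin fluorescence 544/590 nm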
Redox H2O2 prof = compounds producing H2O2 with reducing agent – biochemical, NIH compound library profiling, artefact control for MLSCN library redox annotation, primary screen. DTT-dependent redox cycling H2O2, phenol red/HRP absorbance; 100% = 100 µM peroxide control, 0% = buffer. activation, % at 10 µM. actives 0.03% (n = 200,000);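 active = activation of at least 50% relative to the plate's high and low controls in the primary single-dose screen; inactive = activation below 50%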;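 also: compound incubated with DTT at 0.8 mM final as the reducing agent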
* hit, by the source's call; · = no result given.

SMILES	PMI act hi M6P	G6PDH counter	PMI act	Diaphorase act	Diaphorase inh	Redox H2O2 prof
COc1cc(OC)nc(-n2ncc(Br)c(Br)c2=O)n1	1.1	3	1.1	0.9	7	0
CCOCCCNC(=S)NCCNc1nc2ccc(C)cc2cc1C#N	2*	0	1.5	0.8	19	0
Nc1[nH]nc2ncc3cc4ccccc4nc3c12	0.6	27	0.7	0.5	55*	-1
CCCN(CCC)C(=O)CSc1nc2c(sc(=S)n2-c2ccc(OCC)cc2)c(=O)[nH]1	1	-4	1	0.2	80*	0
Cc1cc(C)c2c(c1)[C@@H]1C=CC[C@@H]1[C@H](c1ccc(S(=O)(=O)N3CCOCC3)cc1)N2	2.2*	-2	1.5	0.8	23	0
CCOc1ccccc1OCC(=O)NC1CCCCC1	1.1	4	1.1	1	4	0
C/C(=N\Nc1ccc(C(=O)O)cc1)c1ccc(-n2ccnc2)cc1	2*	4	1.6	0.8	22	0
Cc1ccc2c(ccc(=S)n2C)c1	2.7*	0	1.9	0.9	10	-2
N#Cc1cc2cc3c(cc2nc1N1CCOCC1)OCO3	2.1*	15	1.7	0.8	22	0
O=C1c2ccccc2-c2nnc(-c3ccc(F)cc3)cc21	0.9	-2	1.1	0.9	10	-1
O=C(O)c1ccc2c(c1)C(=O)N(c1ccccc1-c1ccccc1)C2=O	1.1	9	1.2	1.2	-16	0
COCc1cc(=O)n2[nH]c(-c3ccsc3-n3c(C)ccc3C)cc2n1	0.8	1	0.8	0.5	49	1
Cc1ccn2cc(C34CC5CC(CC(C5)C3)C4)nc2c1	1	-2	0.9	0.9	13	0
C=CCn1c(SCC(=O)c2ccc(O)c(O)c2)nnc1-c1ccccc1OC	0.8	10	0.7	0.4	64*	2
CCOC(=O)c1c(C)oc2c1c(CN1CCN(C(=O)OCC)CC1)c(O)c1ccccc12	0.3	40	0.7	0.6	36	-1
COc1ccc(NC(=S)Nc2ccc3nc(C)c(C)nc3c2)cc1	0.5	11	0.6	0.6	41	-7
C=C(C)C(=O)NNc1ccccc1	1.2	11	1.5	1.1	-13	-1
S=c1nccc(-c2cccs2)[nH]1	1	-4	1	0.5	54*	0
COc1ccc(S(=O)(=O)NC(C)CCc2ccccc2)cc1 (stereo unspecified)	1	15	1	0.9	10	0
O=S(=O)(c1ccc2ccccc2c1)N1CCC(c2nc(-c3ccncc3)no2)CC1	0.7	-1	0.6	0.4	57*	0
COc1ccc(S(=O)(=O)N(NC2=NS(=O)(=O)c3ccccc32)C(=O)C(C)C)cc1	1	4	1.2	1	4	0
S=c1nc(-c2ccccc2)oc2c1CCCC2	0.9	3	1	0.3	65*	-4
Cn1c(=O)n(C)c2cc(S(=O)(=O)N3CCOCC3)ccc21	1	-7	0.9	0.9	7	1
CCn1c(SCC(=O)N2CCN(c3ccccc3)CC2)nnc1-c1ccncc1	2.6*	3	1.7	0.8	15	0
Clc1cccc(CN2CCN(Cc3nc(CCc4ccccc4)no3)CC2)c1	1	13	1	0.9	12	-2
CC(C)(O)C#Cc1ccc(CN2CCN(CCc3ccccc3)C(CCO)C2)s1 (stereo unspecified)	1	1	0.9	1.1	-8	-2
CC(C)(C)c1cc(CN(CCO)CCO)cc(C(C)(C)C)c1O	0.6	-9	0.5	0.3	70*	6

Source: PubChem BioAssay (several laboratories)
